A short description of series [1]: Bioavailability in Sprague-Dawley rat at 2 mg/kg, po. The format is ADME, organism-based. Conditions: in vivo. An outline of the steps: (§1)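 Single iv dose of 1 mg/kg or oral dose of 2 mg/kg, given in water. Plasma clearance and half-life come from dosing; Cmax is the peak plasma level after oral dosing. Oral bioavailability was derived from the po versus iv data.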

Series [2] is described as follows: Half life in Sprague-Dawley rat at 1 mg/kg, iv or 2 mg/kg, po. The series is classed as ADME, organism-based. The settings on record: in vivo. An outline of the steps:
as §1

Series [3] is described as follows: Cmax in Sprague-Dawley rat at 1 mg/kg, iv or 2 mg/kg, po. The series is classed as ADME, organism-based. Conditions: in vivo. The gist of the method:
as §1

Series [4] can be described thus: Plasma clearance in Sprague-Dawley rat at 1 mg/kg, iv or 2 mg/kg, po. The series is classed as ADME, organism-based. An outline of the steps: as §1
The target of a further series is Dipeptidyl peptidase 2 (Homo sapiens, UniProt Q9UHL4). Nature of the series: Inhibition of QPP.
In a further series the target is Dipeptidyl peptidase 8 (Homo sapiens, UniProt Q6V1X1). The experiment in a line: Inhibition of DPP8.
Sequence of Dipeptidyl peptidase 8 (Q6V1X1 whole entry): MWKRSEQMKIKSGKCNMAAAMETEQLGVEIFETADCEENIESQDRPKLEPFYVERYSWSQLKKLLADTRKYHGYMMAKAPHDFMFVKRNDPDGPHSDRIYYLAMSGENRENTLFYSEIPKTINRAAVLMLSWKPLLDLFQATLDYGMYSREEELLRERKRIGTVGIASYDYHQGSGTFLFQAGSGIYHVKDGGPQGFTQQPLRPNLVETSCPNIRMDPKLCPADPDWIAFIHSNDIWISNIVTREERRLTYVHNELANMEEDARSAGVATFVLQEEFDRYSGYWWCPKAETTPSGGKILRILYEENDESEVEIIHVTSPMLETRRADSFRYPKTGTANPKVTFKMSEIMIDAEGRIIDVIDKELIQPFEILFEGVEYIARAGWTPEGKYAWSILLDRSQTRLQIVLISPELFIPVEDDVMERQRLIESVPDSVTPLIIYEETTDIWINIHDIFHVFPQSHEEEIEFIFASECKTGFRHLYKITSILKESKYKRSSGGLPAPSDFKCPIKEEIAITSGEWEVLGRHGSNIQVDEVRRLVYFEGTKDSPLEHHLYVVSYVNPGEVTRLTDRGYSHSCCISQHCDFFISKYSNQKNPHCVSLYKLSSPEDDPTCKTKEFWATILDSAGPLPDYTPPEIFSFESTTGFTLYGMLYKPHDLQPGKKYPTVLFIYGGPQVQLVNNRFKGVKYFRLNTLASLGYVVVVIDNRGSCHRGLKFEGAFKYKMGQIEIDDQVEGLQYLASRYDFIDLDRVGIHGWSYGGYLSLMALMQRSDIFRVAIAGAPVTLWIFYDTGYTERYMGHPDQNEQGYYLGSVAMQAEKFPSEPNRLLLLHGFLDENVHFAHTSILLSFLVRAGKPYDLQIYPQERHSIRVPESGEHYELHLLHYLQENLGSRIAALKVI
Another series has as its target Dipeptidyl peptidase 4 (Homo sapiens, UniProt P27487). Nature of the series: Inhibition of DPP4.
Series [5] can be described thus: Plasma clearance in dog at 1 mg/kg, iv or 2 mg/kg, po. The format is ADME, organism-based, Canis lupus familiaris. An outline of the steps: as §1
Series [6] is described as follows: Cmax in monkey at 1 mg/kg, iv or 2 mg/kg, po. The series is classed as ADME, organism-based, Macaca mulatta. Conditions: rhesus monkey, in vivo. The gist of the method:
as §1

A further series has as its system Canis familiaris. Nature of the series: (§2) Half life in dog at 1 mg/kg, iv or 2 mg/kg, po. The series is classed as ADME, organism-based, Canis lupus familiaris. The settings on record: in vivo. The gist of the method: as §1
The nature of series [7]: Half life in monkey at 1 mg/kg, iv or 2 mg/kg, po. The format is ADME, organism-based, Macaca mulatta. Conditions: rhesus monkey, in vivo. An outline of the steps: as §1
Series [8] in a line: Bioavailability in monkey at 2 mg/kg, po. The series is classed as ADME, organism-based, Macaca mulatta. The settings on record: rhesus monkey, in vivo. An outline of the steps: as §1
A short description of series [9]: Cmax in dog at 1 mg/kg, iv or 2 mg/kg, po. The format is ADME, organism-based, Canis lupus familiaris. Conditions: in vivo. An outline of the steps:
as §1

The nature of series [10]: Bioavailability in dog at 2 mg/kg, po. Conditions: in vivo. The series is classed as ADME, organism-based, Canis lupus familiaris. An outline of the steps: as §1
Series [11] in a line: Plasma clearance in monkey at 1 mg/kg, iv or 2 mg/kg, po. The settings on record: rhesus monkey. The series is classed as ADME, organism-based, Macaca mulatta. The gist of the method: as §1
A short description of series [12]: as §2. The format is ADME, organism-based, Canis lupus familiaris. Conditions: in vivo. The gist of the method: as §1

As usually defined, the bioavailability is dose-corrected exposure relative to a reference, in per cent. In general, half-life refers to the time in which the quantity being followed falls by half. One may read the Cmax as the maximum level reached in the sampled fluid or tissue. Broadly, the IC50 is the midpoint of a concentration-inhibition curve.

Structures are written as SMILES. A value given as a limit tells only on which side of the number the result lay.

Sequence of Dipeptidyl peptidase 4 (P27487 whole entry): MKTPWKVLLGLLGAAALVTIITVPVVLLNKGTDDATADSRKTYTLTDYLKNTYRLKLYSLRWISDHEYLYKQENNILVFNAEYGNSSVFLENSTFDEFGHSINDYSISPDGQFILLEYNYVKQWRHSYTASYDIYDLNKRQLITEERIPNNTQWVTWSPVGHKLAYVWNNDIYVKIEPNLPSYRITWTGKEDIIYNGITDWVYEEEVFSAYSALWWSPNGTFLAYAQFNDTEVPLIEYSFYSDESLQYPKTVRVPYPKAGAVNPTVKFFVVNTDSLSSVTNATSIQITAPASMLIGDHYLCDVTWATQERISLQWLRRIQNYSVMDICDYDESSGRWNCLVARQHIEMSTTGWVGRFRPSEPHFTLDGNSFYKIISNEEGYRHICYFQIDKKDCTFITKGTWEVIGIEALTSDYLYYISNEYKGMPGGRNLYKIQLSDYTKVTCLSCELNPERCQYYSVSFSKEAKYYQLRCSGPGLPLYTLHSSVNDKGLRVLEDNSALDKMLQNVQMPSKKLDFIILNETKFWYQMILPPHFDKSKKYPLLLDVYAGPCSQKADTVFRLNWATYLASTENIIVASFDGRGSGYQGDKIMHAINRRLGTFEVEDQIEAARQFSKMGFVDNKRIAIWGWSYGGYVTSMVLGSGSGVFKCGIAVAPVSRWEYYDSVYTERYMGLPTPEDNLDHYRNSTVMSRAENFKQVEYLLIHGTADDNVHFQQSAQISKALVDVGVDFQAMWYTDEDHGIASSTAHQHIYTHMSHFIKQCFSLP

As to `C[C@@H]1C(=O)N(C2CC2)CCCN1C(=O)C[C@H](N)Cc1cc(F)c(F)cc1F`, the bioavailability in [1] stood at 45%. Also, in [2], the half-life was 4.3 h. In series [3], this compound registered a Cmax of 570 nM. In [4], the clearance is 51 mL/min/kg.

With `CC1CCNC(=O)CN1C(=O)C[C@H](N)Cc1cc(F)c(F)cc1F` (stereo in doubt; 13b), the values for the IC50 on Dipeptidyl peptidase 2, at Dipeptidyl peptidase 8 and on Dipeptidyl peptidase 4 were greater than 100 µM, greater than 100 µM and 1.05 µM, respectively.

Turning to `CCN1CCCN(C(=O)C[C@H](N)Cc2cc(F)ccc2F)[C@H](C)C1=O`, the bioavailability in [1] amounted to 7.4%. Also, the half-life in series [2] was 0.8 h. The compound also came in with a Cmax in series [3] of 30 nM. This compound gave a clearance in series [4] of 152 mL/min/kg. For the same compound, the IC50 on Dipeptidyl peptidase 2 was greater than 100 µM.

As to `C[C@@H]1CCN(C(=O)C[C@H](N)Cc2cc(F)c(F)cc2F)[C@H](Cc2ccccn2)C(=O)N1`, the bioavailability in [1] stood at 8.1%. The compound also had a half-life in [2] of 2 h. For the same compound, in series [3], the peak level (Cmax) was 10 nM. The clearance in series [4] was 97 mL/min/kg.

As for `CC1CCNC(=O)CN1C(=O)C[C@H](N)Cc1cc(F)c(F)cc1F` (stereo in doubt; 13a), the figures for the IC50 at Dipeptidyl peptidase 2, at Dipeptidyl peptidase 8 and against Dipeptidyl peptidase 4 were 44 µM, greater than 100 µM and 0.765 µM, respectively.

Regarding `C[C@@H]1C(=O)N(CC(=O)O)CCCN1C(=O)C[C@H](N)Cc1cc(F)ccc1F`, the half-inhibitory concentration (IC50) is greater than 100 µM against Dipeptidyl peptidase 2, greater than 100 µM at Dipeptidyl peptidase 8 and 0.0699 µM against Dipeptidyl peptidase 4.

In [1], `C[C@@H]1C(=O)N(C)CCCN1C(=O)C[C@H](N)Cc1cc(F)c(F)cc1F` came in with a bioavailability of 29%. The compound also had a half-life in series [2] of 1.3 h. Besides, the Cmax in series [3] was found to be 130 nM. In addition, the clearance in series [4] came out at 113 mL/min/kg. For the same compound, the IC50 at Dipeptidyl peptidase 2 is greater than 100 µM.

`N[C@@H](CC(=O)N1CCCNC(=O)C1)Cc1cc(F)c(F)cc1F`: the IC50 against Dipeptidyl peptidase 2 is greater than 100 µM.

Turning to `C[C@@H]1C(=O)N[C@H](C(F)(F)F)CCN1C(=O)C[C@H](N)Cc1cc(F)c(F)cc1F`, the values for the IC50 on Dipeptidyl peptidase 2 and on Dipeptidyl peptidase 4 were greater than 100 µM and 0.139 µM, respectively.

In [1], `N[C@@H](CC(=O)N1CCCNC(=O)C1CC(F)(F)F)Cc1cc(F)c(F)cc1F` (some centres undefined) had a bioavailability of 36%. The same compound gave a half-life in [2] of 2 h. Also, the concentration in [3] peaked (Cmax) at 90 nM. In addition, in series [4], the clearance turned out to be 94 mL/min/kg.

In the case of `C[C@@H]1C(=O)N(C2CC2)CCCN1C(=O)C[C@H](N)Cc1cc(F)ccc1F`, in [1], the bioavailability is 19%. In [2], this compound had a half-life of 1.6 h. The Cmax in series [3] was 50 nM. In [4], the clearance is 132 mL/min/kg. The compound also gave an IC50 against Dipeptidyl peptidase 2 greater than 100 µM.

With `CC1C(=O)NCCCN1C(=O)C[C@H](N)Cc1cc(F)ccc1F` (some centres undefined), the IC50 against Dipeptidyl peptidase 2 is greater than 100 µM.

In series [1], `C[C@@H]1C(=O)N2CCC[C@@H]2CCN1C(=O)C[C@H](N)Cc1cc(F)c(F)cc1F` displayed a bioavailability of 21%. The compound further showed a half-life in series [2] of 1.4 h. In series [3], the concentration peaked (Cmax) at 40 nM. In [4], this compound gave a clearance of 152 mL/min/kg.

As for `COC(=O)CN1CCCN(C(=O)C[C@H](N)Cc2cc(F)ccc2F)[C@H](C)C1=O`, the IC50 against Dipeptidyl peptidase 2 was greater than 100 µM; on Dipeptidyl peptidase 4 it was 0.0116 µM.

For `C[C@@H]1CCN(C(=O)C[C@H](N)Cc2cc(F)c(F)cc2F)[C@H](C)C(=O)N1`, the bioavailability in series [1] is 64%; in series [8], 71%; in series [10], 88%. Further, the figures for the half-life in series [2] and in [7] were 1.5 h and 4.7 h, respectively. In addition, the results for the maximum concentration (Cmax) in series [3], in series [6] and in series [9] were 170 nM, 430 nM and 1290 nM, respectively. Also, the clearance came to 8.5 mL/min/kg in series [5], 87 mL/min/kg in series [4] and 42.3 mL/min/kg in series [11]. This compound showed a t1/2 in the series with Canis familiaris of 7.2 h.

Regarding `C[C@H]1CNC(=O)[C@@H](C)N(C(=O)C[C@H](N)Cc2cc(F)c(F)cc2F)C1`, the bioavailability was 49% in series [1], 59% in [8] and 77% in series [10]. The half-life in series [2] was 1.5 h; in series [12], 8.1 h; in series [7], 4.4 h. Besides, the Cmax in series [3] was 140 nM; in series [6], 290 nM; in series [9], 1210 nM. The clearance turned out to be 8.1 mL/min/kg in [5], 92.8 mL/min/kg in [4] and 39.4 mL/min/kg in [11].

Take `C[C@@H]1C(=O)N(CC(F)(F)F)CCCN1C(=O)C[C@H](N)Cc1cc(F)c(F)cc1F`: in series [1], the bioavailability amounted to 23%. For the same compound, in [2], the half-life was 1.7 h. The compound also gave a Cmax in series [3] of 80 nM. Moreover, the clearance in [4] was determined as 82 mL/min/kg.

The record behind these values is ChEMBL document CHEMBL1144611, “Optimization of 1,4-diazepan-2-one containing dipeptidyl peptidase IV inhibitors for the treatment of type 2 diabetes” (Bioorg Med Chem Lett, 2007).
